The species named for one data set is Homo sapiens. The data set can be described thus: Selectivity index, ratio of EC50 for GAL4-tagged PPARalpha (unknown origin) to EC50 for human FXR.
The target in data set [1] is T1, Peroxisome proliferator-activated receptor alpha (Homo sapiens, UniProt Q07869).
T1 sequence (Q07869 whole entry): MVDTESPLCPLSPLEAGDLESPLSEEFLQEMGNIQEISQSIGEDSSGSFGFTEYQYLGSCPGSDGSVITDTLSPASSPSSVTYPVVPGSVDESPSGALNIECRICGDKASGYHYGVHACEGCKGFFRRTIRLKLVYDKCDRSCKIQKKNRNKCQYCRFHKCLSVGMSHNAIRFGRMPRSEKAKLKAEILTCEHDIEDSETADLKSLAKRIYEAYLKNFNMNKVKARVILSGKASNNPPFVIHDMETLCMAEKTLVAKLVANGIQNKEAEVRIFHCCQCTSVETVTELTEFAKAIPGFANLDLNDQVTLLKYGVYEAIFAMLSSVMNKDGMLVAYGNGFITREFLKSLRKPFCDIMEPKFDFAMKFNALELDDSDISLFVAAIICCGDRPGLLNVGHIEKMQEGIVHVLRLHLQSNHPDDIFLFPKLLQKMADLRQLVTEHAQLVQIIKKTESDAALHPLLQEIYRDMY
As to the kind of experiment: Activity at GAL4-tagged PPARalpha (unknown origin) expressed in COS7 cells assessed as receptor transactivation by luciferase reporter gene assay. In kind it is cell-based, COS-7. The procedure, abridged: (§1)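 Each PPAR subtype was tested as a Gal4 fusion carrying the human hinge region and LBD (cDNA from human monocytes) in transiently transfected COS-7 cells (Lipofectamine LTX), with a pFR-Luc reporter and pRL-SV40 for normalization. Compound in 0.1% DMSO was added 5 h post-transfection and incubated overnight. Firefly/renilla RLU was scaled to 1 μM GW7647 (α), L165,041 (δ) or pioglitazone (γ).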
(In a reporter assay the amount or activity of a reporter protein is the signal.)

The target of data set [2] is T2, Bile acid receptor (Homo sapiens) (UniProt Q96RI1).
T2 sequence (whole entry): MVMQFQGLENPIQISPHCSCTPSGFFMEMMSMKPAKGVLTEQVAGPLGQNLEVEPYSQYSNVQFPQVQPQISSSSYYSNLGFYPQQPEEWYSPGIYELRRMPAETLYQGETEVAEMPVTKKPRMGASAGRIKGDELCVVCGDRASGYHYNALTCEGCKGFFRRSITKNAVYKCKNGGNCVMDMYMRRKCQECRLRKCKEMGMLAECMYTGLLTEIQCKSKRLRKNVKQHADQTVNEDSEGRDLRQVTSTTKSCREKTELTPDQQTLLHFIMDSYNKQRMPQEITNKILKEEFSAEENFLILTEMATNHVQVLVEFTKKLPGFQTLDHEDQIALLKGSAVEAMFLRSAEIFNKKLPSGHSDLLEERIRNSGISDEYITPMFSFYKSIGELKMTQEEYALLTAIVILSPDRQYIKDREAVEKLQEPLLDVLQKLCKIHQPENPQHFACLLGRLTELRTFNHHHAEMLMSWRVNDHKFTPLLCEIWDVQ
The data set can be described thus: Agonist activity at FXR in human HepG2 cells assessed as induction of OSTalpha mrNA expression at 3 uM by quantitative PCR method. In kind it is cell-based. In short, it runs like this: (§2)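 HepG2 cells were seeded at 2 × 10⁶ per well. After 24 h they were switched to MEM with 1% charcoal-stripped FCS, and 24 h later dosed with compound (0.1, 0.3, 1, 3, 10 μM; 0.1% DMSO final) for 24 h. Total RNA was reverse transcribed and analysed by qPCR, GAPDH-normalized, ΔΔCt method. Samples were run in duplicate in ≥4 independent experiments.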

Data set [3] can be described thus: Aqueous solubility of the compound. It counts as physicochemical. The following applies: water (aqueous).
The next data set deals with HepG2. The data set can be described thus: Cytotoxicity against human HepG2 cells assessed as compound concentration causing reduction in cell viability by WST1 assay. It counts as cell-based. The procedure, abridged:
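WST-1 viability in HepG2 cells (3 × 10⁴ per well) in DMEM with 1% FCS, after 48 h exposure to 1, 10, 30 and 100 μM compound. Controls were Revlotron 100 μM (positive) and zileuton 100 μM or DMEM/1% DMSO (negative). WST reagent was added for 45 min and absorbance read at 450/620 nm; untreated set as 100%. Three repeats in triplicate.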
A general note: Tetrazolium assays rely on reduction of a dye to a coloured formazan, in cell work by metabolically active cells.

Data set [4] has as its target T2, Bile acid receptor (Homo sapiens). As to the kind of experiment: Agonist activity at FXR in human HepG2 cells assessed as induction of BSEP mrNA expression at 10 uM by quantitative PCR method. In kind it is cell-based. The procedure, abridged: as §2
For data set [5] the target is unchanged. As to the kind of experiment: Agonist activity at FXR in human HepG2 cells assessed as induction of IBABP mrNA expression at 3 uM by quantitative PCR method. In kind it is cell-based.
Data set [6] shares this target. As to the kind of experiment: Agonist activity at FXR in human HepG2 cells assessed as induction of OSTalpha mrNA expression at 0.1 uM by quantitative PCR method. In kind it is cell-based. The procedure, abridged:
as §2

In data set [7] the target is T3, Peroxisome proliferator-activated receptor delta (Homo sapiens, UniProt Q03181).
T3 sequence (Q03181 whole entry): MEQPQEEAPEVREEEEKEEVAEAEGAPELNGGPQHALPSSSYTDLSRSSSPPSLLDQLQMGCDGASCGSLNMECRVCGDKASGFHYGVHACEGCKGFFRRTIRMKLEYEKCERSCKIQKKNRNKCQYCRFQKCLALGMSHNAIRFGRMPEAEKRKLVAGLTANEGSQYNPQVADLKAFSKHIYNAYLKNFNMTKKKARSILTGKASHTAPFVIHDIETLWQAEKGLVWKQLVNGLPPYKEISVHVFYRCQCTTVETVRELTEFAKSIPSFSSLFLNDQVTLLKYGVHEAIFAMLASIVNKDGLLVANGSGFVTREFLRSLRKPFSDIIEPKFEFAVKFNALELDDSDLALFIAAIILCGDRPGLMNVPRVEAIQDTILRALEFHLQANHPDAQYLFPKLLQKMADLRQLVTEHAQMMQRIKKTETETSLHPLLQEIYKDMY
As to the kind of experiment: Activity at GAL4-tagged PPARdelta (unknown origin) expressed in COS7 cells assessed as receptor transactivation by luciferase reporter gene assay. It counts as cell-based, COS-7. The procedure, abridged:
as §1

In data set [8] the target is T2, Bile acid receptor (Homo sapiens). As to the kind of experiment: Agonist activity at FXR in human HepG2 cells assessed as induction of IBABP mrNA expression at 1 uM by quantitative PCR method. In kind it is cell-based.
Data set [9] has the same target. The data set can be described thus: Agonist activity at FXR in human HepG2 cells assessed as induction of OSTalpha mrNA expression at 1 uM by quantitative PCR method. In kind it is cell-based. In short, it runs like this: as §2
Data set [10] has the same target. As to the kind of experiment: Agonist activity at FXR in human HepG2 cells assessed as induction of SHP mrNA expression at 10 uM by quantitative PCR method. It counts as cell-based. The procedure, abridged:
as §2

Data set [11] has the same target. As to the kind of experiment: Agonist activity at FXR in human HepG2 cells assessed as induction of SHP mrNA expression at 0.3 uM by quantitative PCR method. In kind it is cell-based. In short, it runs like this: as §2
For data set [12] the target is unchanged. The data set can be described thus: Agonist activity at FXR in human HepG2 cells assessed as induction of SHP mrNA expression at 1 uM by quantitative PCR method. In kind it is cell-based. The procedure, abridged:
as §2

Data set [13] has the same target. As to the kind of experiment: Agonist activity at FXR in human HepG2 cells assessed as induction of BSEP mrNA expression at 0.1 uM by quantitative PCR method. In kind it is cell-based. In short, it runs like this: as §2
The target is the same in data set [14]. The data set can be described thus: Agonist activity at FXR in human HepG2 cells assessed as induction of OSTalpha mrNA expression at 10 uM by quantitative PCR method. It counts as cell-based. The procedure, abridged: as §2
For data set [15] the target is unchanged. As to the kind of experiment: Agonist activity at FXR in human HepG2 cells assessed as induction of SHP mrNA expression at 3 uM by quantitative PCR method. It counts as cell-based. The procedure, abridged: as §2

The record followed here is ChEMBL document CHEMBL3351394 (J Med Chem, 2014).

Converted amounts (≈) assume the structure as drawn.

For the compound `COc1ccc(C(=O)Nc2cccc(C(=O)O)c2)c(NC(=O)c2ccc(C(C)(C)C)cc2)c1`, the Ratio EC50 in the data set listed under Homo sapiens is greater than 1000. In addition, the values for the EC50 in data set [1] and in data set [7] were greater than 10 µM and 3 µM, respectively. In addition, the Activity in [2] was 149%; with HepG2, “>= 30 uM”; in data set [4], 308%; in data set [5], 168%; in data set [6], 151%; in data set [8] it was 161%. Also, the Activity was determined as 140% in data set [9]; 214% in data set [10]; 247% in [11]; 181% in data set [12]; 294% in data set [13]; 234% in data set [14]. Further, the Activity in data set [15] was 185%. The compound further came in with a solubility in [3] of 2.6 µg/mL (≈ 5.82 µM).

Broadly, the EC50 is the concentration that produces a half-maximal response. For orientation: solubility means the dissolved amount per volume that the medium holds. Low readings indicate little dissolved substance, high ones much dissolved substance.
